From ChEMBL document CHEMBL1138430, “Novel tetrahydroisoquinolines are histamine H3 antagonists and serotonin reuptake inhibitors” (Bioorg Med Chem Lett, 2007)
The source made the active and inactive calls. The rule behind the calls is not given here.

Key:
[1] = target: 5-hydroxytryptamine receptor 1B (Homo sapiens) (UniProt P28222); test: Binding affinity at 5HT1B receptor at 1 uM
[2] = target: Mu-type opioid receptor (Homo sapiens) (UniProt P35372); test: Binding affinity at MOP receptor at 1 uM
Rattus norvegicus [3] = test: Ex vivo receptor occupancy at SERT in rat at 0.3 mg/kg, sc; type: functional; settings: route subcutaneous
Outline: (§1)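 Ex vivo receptor occupancy was measured in rat brain at SERT and at the H3 receptor after a single subcutaneous dose. Brain drug concentrations were determined alongside occupancy.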

[4] = target: T1, Galanin receptor type 2 (Homo sapiens) (UniProt O43603); test: Binding affinity at galanin 2 receptor at 1 uM
T1 sequence (whole entry): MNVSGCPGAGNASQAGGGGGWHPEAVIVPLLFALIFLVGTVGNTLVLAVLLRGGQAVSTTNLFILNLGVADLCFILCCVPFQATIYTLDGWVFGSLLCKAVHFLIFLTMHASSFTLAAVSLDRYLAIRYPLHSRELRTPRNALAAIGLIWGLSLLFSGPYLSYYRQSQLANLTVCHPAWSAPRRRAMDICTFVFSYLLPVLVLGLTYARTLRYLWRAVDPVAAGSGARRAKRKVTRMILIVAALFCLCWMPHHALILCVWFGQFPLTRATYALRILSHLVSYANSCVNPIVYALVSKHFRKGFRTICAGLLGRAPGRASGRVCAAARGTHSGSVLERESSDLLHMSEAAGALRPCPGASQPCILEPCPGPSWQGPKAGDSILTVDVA

[5] = target: Sodium-dependent dopamine transporter (Homo sapiens, UniProt Q01959); test: Inhibition of [3H]WIN-uptake in human DAT expressed in CHO cells; type: cell-based
Outline: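 Human DAT expressed in CHO cells; membranes were incubated on ice for 2 h with 10.9 nM [3H]-WIN 35,428, then harvested by rapid filtration. Nonspecific binding was defined with GBR-12909. Ki values are means of at least three experiments run in triplicate, with SEM.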

[6] = target: Beta-1 adrenergic receptor (Homo sapiens) (UniProt P08588); test: Binding affinity at adrenergic beta-1 receptor at 1 uM
[7] = Volume of distribution at steady state in po and iv dosed rat; type: ADME, organism-based; settings: in vivo, read-out: Vdss
Histamine H3 receptor [8] = target: T2, Histamine H3 receptor (Homo sapiens, UniProt Q9Y5N1); test: Binding affinity at human histamine H3 receptor
Histamine H3 receptor [9] = target: T2, Histamine H3 receptor; test: Antagonist activity at human histamine H3 receptor; type: functional; settings: read-out: pA2 (converted)
[10] = Bioavailability in po dosed rat; type: ADME, organism-based; settings: in vivo
Brain = test: Drug level in rat brain at 0.3 mg/kg, sc; type: ADME, organism-based; set-up: dose 0.3 mg/kg, route subcutaneous; settings: in vivo, read-out: Drug uptake
[11] = tested on: Voltage-gated calcium channel; test: Binding affinity for calcium channel at 1 uM; type: protein-complex assay; settings: human
[12] = tested on: Voltage-gated potassium channel; test: Binding affinity for potassium channel at 1 uM; type: protein assay; settings: human
[13] = target: Sodium-dependent noradrenaline transporter (Homo sapiens, UniProt P23975); test: Inhibition of [3H]nisoxetine uptake in human NET expressed in MDCK cells; type: cell-based
[14] = Half life in po and iv dosed rat; type: ADME, organism-based; settings: in vivo
[15] = target: 5-hydroxytryptamine receptor 7 (Homo sapiens) (UniProt P34969); test: Binding affinity at 5HT7 receptor at 1 uM
[16] = Plasma clearance in po and iv dosed rat; type: ADME, organism-based
Rattus norvegicus [17] = test: Ex vivo receptor occupancy at histamine H3 receptor in rat at 0.3 mg/kg, sc; type: functional; settings: route subcutaneous; outline: as §1
[18] = target: Muscarinic acetylcholine receptor M3 (Homo sapiens) (UniProt P20309); test: Binding affinity at muscarinic M3 receptor at 1 uM
[19] = Cmax in rat brain at 10 mg/kg, po; type: ADME, organism-based; set-up: dose 10 mg/kg, route oral

Sequence of 5-hydroxytryptamine receptor 7 (Homo sapiens) (P34969 whole entry): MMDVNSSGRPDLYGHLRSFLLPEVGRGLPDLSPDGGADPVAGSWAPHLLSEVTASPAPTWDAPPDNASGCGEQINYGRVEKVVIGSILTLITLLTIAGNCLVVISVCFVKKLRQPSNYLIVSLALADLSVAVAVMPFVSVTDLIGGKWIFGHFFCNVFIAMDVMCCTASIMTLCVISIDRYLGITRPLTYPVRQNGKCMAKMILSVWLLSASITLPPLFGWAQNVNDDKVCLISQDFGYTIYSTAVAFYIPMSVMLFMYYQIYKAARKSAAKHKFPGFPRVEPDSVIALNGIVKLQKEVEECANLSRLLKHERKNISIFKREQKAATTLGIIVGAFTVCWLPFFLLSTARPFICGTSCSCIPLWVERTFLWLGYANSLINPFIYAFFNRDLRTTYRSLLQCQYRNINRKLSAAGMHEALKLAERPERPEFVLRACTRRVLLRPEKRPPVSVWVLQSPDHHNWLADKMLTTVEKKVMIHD
Sequence of Mu-type opioid receptor (Homo sapiens) (P35372 whole entry): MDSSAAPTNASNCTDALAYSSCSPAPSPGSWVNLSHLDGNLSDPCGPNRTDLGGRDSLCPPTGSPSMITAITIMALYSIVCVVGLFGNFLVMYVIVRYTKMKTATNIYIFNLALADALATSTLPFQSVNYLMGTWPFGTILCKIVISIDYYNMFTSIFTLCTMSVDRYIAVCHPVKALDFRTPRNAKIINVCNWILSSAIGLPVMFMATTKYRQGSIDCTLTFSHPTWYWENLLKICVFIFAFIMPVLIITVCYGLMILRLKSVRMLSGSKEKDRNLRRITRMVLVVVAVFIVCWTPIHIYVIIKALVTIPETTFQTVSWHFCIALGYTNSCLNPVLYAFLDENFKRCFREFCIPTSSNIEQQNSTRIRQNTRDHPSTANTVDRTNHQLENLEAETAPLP
Sequence of 5-hydroxytryptamine receptor 1B (Homo sapiens) (P28222 whole entry): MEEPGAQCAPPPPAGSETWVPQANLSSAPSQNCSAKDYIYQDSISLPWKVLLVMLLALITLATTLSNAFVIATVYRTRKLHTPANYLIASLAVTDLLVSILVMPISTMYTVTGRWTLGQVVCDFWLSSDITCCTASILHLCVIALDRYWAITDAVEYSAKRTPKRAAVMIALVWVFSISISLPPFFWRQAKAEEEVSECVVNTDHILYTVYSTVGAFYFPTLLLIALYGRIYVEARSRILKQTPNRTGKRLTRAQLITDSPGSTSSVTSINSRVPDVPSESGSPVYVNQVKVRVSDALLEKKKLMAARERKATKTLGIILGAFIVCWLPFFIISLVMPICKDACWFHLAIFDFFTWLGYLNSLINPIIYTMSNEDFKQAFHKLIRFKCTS
Sequence of Beta-1 adrenergic receptor (Homo sapiens) (P08588 whole entry, looked up): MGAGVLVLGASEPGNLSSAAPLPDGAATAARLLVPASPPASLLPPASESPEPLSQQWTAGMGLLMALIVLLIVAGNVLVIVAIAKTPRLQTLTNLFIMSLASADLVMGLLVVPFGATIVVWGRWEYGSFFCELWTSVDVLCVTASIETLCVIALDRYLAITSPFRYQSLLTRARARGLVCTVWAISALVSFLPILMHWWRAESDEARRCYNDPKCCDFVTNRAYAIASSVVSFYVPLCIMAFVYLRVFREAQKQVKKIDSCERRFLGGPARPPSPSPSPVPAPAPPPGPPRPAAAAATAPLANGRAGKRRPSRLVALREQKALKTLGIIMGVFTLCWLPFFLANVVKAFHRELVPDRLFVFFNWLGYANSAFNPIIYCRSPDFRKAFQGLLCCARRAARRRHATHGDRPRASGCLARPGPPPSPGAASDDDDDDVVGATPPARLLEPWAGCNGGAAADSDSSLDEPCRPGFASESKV
Sequence of Muscarinic acetylcholine receptor M3 (Homo sapiens) (P20309 whole entry, looked up): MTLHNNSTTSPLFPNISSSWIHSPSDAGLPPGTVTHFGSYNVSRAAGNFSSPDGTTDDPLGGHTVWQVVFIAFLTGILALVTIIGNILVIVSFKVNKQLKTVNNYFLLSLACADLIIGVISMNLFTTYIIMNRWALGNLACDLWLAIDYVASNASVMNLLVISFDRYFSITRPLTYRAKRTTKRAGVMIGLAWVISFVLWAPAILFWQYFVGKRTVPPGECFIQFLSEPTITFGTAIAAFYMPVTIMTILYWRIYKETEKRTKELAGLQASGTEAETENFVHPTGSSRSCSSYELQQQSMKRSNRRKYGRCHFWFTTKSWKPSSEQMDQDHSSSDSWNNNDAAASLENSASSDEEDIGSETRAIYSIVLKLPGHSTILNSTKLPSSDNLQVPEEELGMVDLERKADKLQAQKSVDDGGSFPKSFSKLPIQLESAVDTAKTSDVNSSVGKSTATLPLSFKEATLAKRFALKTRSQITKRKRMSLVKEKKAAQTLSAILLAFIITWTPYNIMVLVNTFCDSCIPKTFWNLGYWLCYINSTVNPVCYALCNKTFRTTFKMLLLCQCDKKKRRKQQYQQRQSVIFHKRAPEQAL
Sequence of Sodium-dependent noradrenaline transporter (P23975 whole entry): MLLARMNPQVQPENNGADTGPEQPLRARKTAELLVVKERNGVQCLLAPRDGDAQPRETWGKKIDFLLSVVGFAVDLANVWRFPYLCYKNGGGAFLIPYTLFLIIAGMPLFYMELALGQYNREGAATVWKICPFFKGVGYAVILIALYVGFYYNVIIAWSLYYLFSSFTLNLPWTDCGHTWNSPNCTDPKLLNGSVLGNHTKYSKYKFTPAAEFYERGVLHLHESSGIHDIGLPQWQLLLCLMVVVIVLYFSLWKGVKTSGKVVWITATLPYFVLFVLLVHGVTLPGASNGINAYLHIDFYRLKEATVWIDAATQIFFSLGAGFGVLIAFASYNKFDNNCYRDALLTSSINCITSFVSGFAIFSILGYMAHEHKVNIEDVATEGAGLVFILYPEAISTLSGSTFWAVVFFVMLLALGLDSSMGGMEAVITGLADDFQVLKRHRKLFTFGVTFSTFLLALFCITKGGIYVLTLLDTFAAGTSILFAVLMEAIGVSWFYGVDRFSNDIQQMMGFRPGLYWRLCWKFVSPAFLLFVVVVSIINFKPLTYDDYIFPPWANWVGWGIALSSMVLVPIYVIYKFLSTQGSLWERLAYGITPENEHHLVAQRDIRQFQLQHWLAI
Sequence of Sodium-dependent dopamine transporter (Q01959 whole entry): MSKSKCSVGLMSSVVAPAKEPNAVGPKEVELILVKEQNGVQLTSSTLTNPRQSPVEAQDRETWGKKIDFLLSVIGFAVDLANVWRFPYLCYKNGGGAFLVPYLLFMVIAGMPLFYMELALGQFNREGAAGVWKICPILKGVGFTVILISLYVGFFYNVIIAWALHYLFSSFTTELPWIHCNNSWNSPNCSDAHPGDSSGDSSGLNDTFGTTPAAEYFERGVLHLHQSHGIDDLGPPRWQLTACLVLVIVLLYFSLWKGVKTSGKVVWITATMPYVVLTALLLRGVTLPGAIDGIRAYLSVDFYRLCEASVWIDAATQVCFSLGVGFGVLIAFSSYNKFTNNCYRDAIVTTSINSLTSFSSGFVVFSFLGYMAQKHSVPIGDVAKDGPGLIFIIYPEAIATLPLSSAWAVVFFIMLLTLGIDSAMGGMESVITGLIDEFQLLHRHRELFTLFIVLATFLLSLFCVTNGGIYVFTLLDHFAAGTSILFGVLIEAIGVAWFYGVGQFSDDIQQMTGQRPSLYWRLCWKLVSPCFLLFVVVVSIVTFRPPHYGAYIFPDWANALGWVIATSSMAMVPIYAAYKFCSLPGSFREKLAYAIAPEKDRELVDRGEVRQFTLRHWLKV
T2 sequence (Q9Y5N1 whole entry): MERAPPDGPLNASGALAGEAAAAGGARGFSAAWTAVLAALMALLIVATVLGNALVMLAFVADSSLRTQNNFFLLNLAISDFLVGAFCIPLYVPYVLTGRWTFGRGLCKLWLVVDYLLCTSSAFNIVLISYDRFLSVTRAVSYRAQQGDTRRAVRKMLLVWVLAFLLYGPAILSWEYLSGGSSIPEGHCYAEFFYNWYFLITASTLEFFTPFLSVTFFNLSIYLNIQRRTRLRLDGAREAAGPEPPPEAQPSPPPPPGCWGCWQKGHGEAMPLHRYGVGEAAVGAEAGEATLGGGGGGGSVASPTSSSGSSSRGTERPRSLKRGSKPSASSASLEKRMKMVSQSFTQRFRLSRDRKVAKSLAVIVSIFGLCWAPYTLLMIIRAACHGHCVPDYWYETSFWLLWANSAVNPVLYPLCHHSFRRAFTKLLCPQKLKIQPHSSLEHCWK

| Activity [1] | Activity [2] | Activity [4] | Ki [5] | Activity [6] | Vd [7] | Ki (Histamine H3 receptor [8]) | Kb (Histamine H3 receptor [9]) | bioavailability [10] | concentration (Brain) | Activity [11] | Activity [12] | Ki [13] | half-life [14] | Activity [15] | clearance [16] | Activity [18] | Cmax [19] | SMILES | Activity (Rattus norvegicus [3]) | Activity (Rattus norvegicus [17]) |
| --- | --- | --- | --- | --- | --- | --- | --- | --- | --- | --- | --- | --- | --- | --- | --- | --- | --- | --- | --- | --- |
| inactive | inactive | inactive | 102 nM | inactive | 6.8 L/kg | 5.6 nM | 0.891 nM | 5% | 880 nM | Not Active | Not Active | 121 nM | 9 h | inactive | 18.1 mL/min/kg | inactive | – | COc1ccc([C@@H]2CN(C)Cc3cc(OCCCN4CCOC[C@@H]4C)ccc32)cc1 | 100% | 100% |
| inactive | inactive | inactive | 29 nM | inactive | 5.1 L/kg | – | – | 38% | 670 nM | Not Active | Not Active | 106 nM | 6.6 h | inactive | 14 mL/min/kg | inactive | 9600 nM | CSc1ccc(C2CN(C)Cc3cc(OCCCN4CCOCC4)ccc32)cc1 (racemic) | 100% | 100% |
| inactive | inactive | inactive | – | inactive | – | – | – | – | – | – | – | – | – | inactive | – | inactive | – | CSc1ccc(C2CN(C)Cc3cc(OCCCN4CCC(F)CC4)ccc32)cc1 (racemic) | – | – |
